Laboratory results: ChEMBL document CHEMBL1138515, “Synthesis and biological characterization of B-ring amino analogues of potent benzothiadiazine hepatitis C virus polymerase inhibitors” (J Med Chem, 2009)

Key:
[1] = Inhibition of HCV1a H77 NS5B assessed as [3H]UTP incorporation into RNA by scintillation counting; parameters: species or system Hepatitis C virus (isolate H77)
How it was run: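 Two-fold serial inhibitor dilutions were preincubated for 15 min at room temperature with NS5B (genotype 1a H77 or genotype 1b BK, 20-50 nM) in 20 mM Tris-Cl pH 7.4, 2 mM MnCl₂, 1 mM DTT, 1 mM EDTA and 60-125 µM GTP. Reactions were started with 20 µM CTP, 20 µM ATP, 1 µM ³H-UTP, 5 nM template RNA and RNase inhibitor, then run 2-4 h at room temperature.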

Hepatitis C virus [2] = assay: Antiviral activity against HCV1a H77 assessed as inhibition of viral replication by cell-based replicon assay; assay type: functional, organism-based, Hepacivirus hominis; settings: genotype 1a H77
How it was run: (§1)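 Stable luciferase-reporter subgenomic replicon Huh-7 lines (1a H77; 1b Con1) were seeded at 5000 cells/well in DMEM with 5% FBS. The next day an eight-point half-log dilution series was added from DMSO stocks. After 3 days the cells were lysed, luciferin was added and luminescence was read. EC₅₀ came from percent inhibition of replication at each concentration.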

[3] = Clearance in Sprague-Dawley rat at 5 mg/kg, iv; assay type: ADME, organism-based; parameters: dose 5 mg/kg, route intravenous; settings: in vivo
How it was run: (§2)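 Overnight-fasted Sprague-Dawley rats (n = 3) received a single 5 mg/kg iv or oral dose in DMSO/PEG400 (1:9, v/v). Mean concentrations were fitted multiexponentially. AUC₀₋ₜ was calculated by linear trapezoidal rule and extrapolated to infinity using Cₜ divided by the terminal rate constant.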

[4] = AUC (0 to infinity) in Sprague-Dawley rat at 5 mg/kg, po; assay type: ADME, organism-based; parameters: time infinity, dose 5 mg/kg, route oral; settings: plasma; how it was run: as §2
[5] = Cmax in Sprague-Dawley rat at 5 mg/kg, po; assay type: ADME, organism-based; parameters: dose 5 mg/kg, route oral; settings: in vivo; how it was run: as §2
[6] = Half life in Sprague-Dawley rat at 5 mg/kg, iv; assay type: ADME, organism-based; parameters: dose 5 mg/kg, route intravenous; settings: in vivo; how it was run: as §2
[7] = Oral bioavailability in Sprague-Dawley rat at 5 mg/kg; assay type: ADME, organism-based; settings: in vivo; how it was run: as §2
Genome polyprotein = Genome polyprotein (Hepatitis C virus genotype 1b (isolate Con1) (HCV), UniProt Q9WMX2); assay: Inhibition of HCV1b Con1 NS5B assessed as [3H]UTP incorporation into RNA by scintillation counting
[8] = Drug level in Sprague-Dawley rat liver at 5 mg/kg, po after 1 hr; assay type: ADME, organism-based; parameters: dose 5 mg/kg, route oral; settings: read-out: Drug uptake
How it was run: (§3)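 Sprague-Dawley rats were given 5 mg/kg orally in DMSO/PEG400 (1:9, v/v). Separate animals were sampled for liver and plasma at 1, 6 and 12 h. Drug in liver (µg/g) and in plasma was measured by LC-MS, and liver/plasma ratios were taken at each time.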

[9] = Ratio of drug level in liver to plasma of Sprague-Dawley rat at 5 mg/kg, po after 1 hr; assay type: ADME, organism-based; parameters: dose 5 mg/kg, route oral; settings: liver and plasma; how it was run: as §3
Hepatitis C virus [10] = assay: Antiviral activity against HCV1b Con1 infected in human Huh7 cells assessed as inhibition viral subgenomic replication […]; assay type: functional, organism-based, Hepacivirus hominis; settings: isolate Con1, Huh-7
[11] = Drug level in Sprague-Dawley rat liver at 5 mg/kg, po after 6 hrs; assay type: ADME, organism-based; parameters: dose 5 mg/kg, route oral; settings: read-out: Drug uptake; how it was run: as §3
[12] = Ratio of drug level in liver to plasma of Sprague-Dawley rat at 5 mg/kg, po after 6 hrs; assay type: ADME, organism-based; parameters: dose 5 mg/kg, route oral; settings: liver and plasma; how it was run: as §3
Hepatitis C virus [13] = assay: Antiviral activity against HCV1b Con1 infected in human Huh7 cells assessed as inhibition viral subgenomic replication; assay type: functional, organism-based, Hepacivirus hominis; settings: isolate Con1, Huh-7; how it was run: as §1
[14] = Drug level in Sprague-Dawley rat liver at 5 mg/kg, po after 12 hrs; assay type: ADME, organism-based; parameters: dose 5 mg/kg, route oral; settings: read-out: Drug uptake; how it was run: as §3
[15] = Ratio of drug level in liver to plasma of Sprague-Dawley rat at 5 mg/kg, po after 12 hrs; assay type: ADME, organism-based; parameters: dose 5 mg/kg, route oral; settings: liver and plasma; how it was run: as §3
Hepatitis C virus [16] = assay: Antiviral activity against HCV1a H77 infected in human Huh7 cells assessed as inhibition viral subgenomic replication; assay type: functional, organism-based, Hepacivirus hominis; settings: genotype 1a H77, Huh-7; how it was run: as §1

Genome polyprotein, sequence (Q9WMX2 2420-3010 limits assumed): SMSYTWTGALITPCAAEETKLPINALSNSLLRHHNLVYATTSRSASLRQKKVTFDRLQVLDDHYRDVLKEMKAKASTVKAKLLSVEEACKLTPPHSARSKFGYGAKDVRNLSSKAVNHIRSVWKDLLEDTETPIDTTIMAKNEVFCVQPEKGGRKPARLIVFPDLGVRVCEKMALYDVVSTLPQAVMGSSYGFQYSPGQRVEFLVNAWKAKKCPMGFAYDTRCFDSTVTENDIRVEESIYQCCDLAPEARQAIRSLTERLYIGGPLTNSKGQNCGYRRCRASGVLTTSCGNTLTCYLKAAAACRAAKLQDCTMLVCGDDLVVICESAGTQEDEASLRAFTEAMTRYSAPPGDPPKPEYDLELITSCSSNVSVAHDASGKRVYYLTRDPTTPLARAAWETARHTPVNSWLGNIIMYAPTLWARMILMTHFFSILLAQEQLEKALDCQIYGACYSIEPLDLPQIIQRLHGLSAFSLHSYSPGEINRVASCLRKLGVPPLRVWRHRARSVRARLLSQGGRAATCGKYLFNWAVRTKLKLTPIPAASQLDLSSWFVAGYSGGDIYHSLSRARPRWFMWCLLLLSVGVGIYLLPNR

| SMILES | IC50 [1] [nM] | EC50 (Hepatitis C virus [2]) [nM] | other results |
| --- | --- | --- | --- |
| CC(C)(C)CCC1(NCc2ccc(O)cc2)C(=O)C(C2=NS(=O)(=O)c3cc(NS(C)(=O)=O)ccc3N2)=C(O)c2ccccc21 (centres undefined) | 20 | 13 | – |
| Cn1ccnc1CNC1(CCC(C)(C)C)C(=O)C(C2=NS(=O)(=O)c3cc(NS(C)(=O)=O)ccc3N2)=C(O)c2ccccc21 (centres undefined) | 9 | 29 | – |
| CC(C)(C)CCC1(NCc2csc3ccccc23)C(=O)C(C2=NS(=O)(=O)c3cc(NS(C)(=O)=O)ccc3N2)=C(O)c2ccccc21 (centres undefined) | 19 | 13 | – |
| COc1cccc(CNC2(CCC(C)(C)C)C(=O)C(C3=NS(=O)(=O)c4cc(NS(C)(=O)=O)ccc4N3)=C(O)c3ccccc32)c1 (centres undefined) | 13 | 20 | – |
| CC(C)CCC1(N)C(=O)C(C2=NS(=O)(=O)c3cc(NS(C)(=O)=O)ccc3N2)=C(O)c2ccccc21 (centres undefined) | 12 | 29 | – |
| CC(C)(C)CCC1(NCc2ccc(OCc3ccccc3)cc2)C(=O)C(C2=NS(=O)(=O)c3cc(NS(C)(=O)=O)ccc3N2)=C(O)c2ccccc21 (centres undefined) | 27 | 118 | – |
| CC(C)(C)CCC1(NCc2ccc(-c3ccccc3)cc2)C(=O)C(C2=NS(=O)(=O)c3cc(NS(C)(=O)=O)ccc3N2)=C(O)c2ccccc21 (centres undefined) | 27 | – | – |
| CC(C)(C)CCC1(NCc2ccccc2C(F)(F)F)C(=O)C(C2=NS(=O)(=O)c3cc(NS(C)(=O)=O)ccc3N2)=C(O)c2ccccc21 (centres undefined) | 33 | 35 | – |
| CC(C)(C)CCC1(NCc2ccc3ccccc3c2)C(=O)C(C2=NS(=O)(=O)c3cc(NS(C)(=O)=O)ccc3N2)=C(O)c2ccccc21 (centres undefined) | 23 | 16 | clearance [3]: 23.3 mL/min/kg; AUC(0-inf) [4]: 1020 ng·h/mL; Cmax [5]: 180 ng/mL; half-life [6]: 2.2 h; bioavailability [7]: 28.1% |
| CC(C)CCC1(NC(N)=O)C(=O)C(C2=NS(=O)(=O)c3cc(NS(C)(=O)=O)ccc3N2)=C(O)c2ccccc21 (centres undefined) | 27 | 576 | – |
| COc1ccc(CNC2(CCC(C)(C)C)C(=O)C(C3=NS(=O)(=O)c4cc(NS(C)(=O)=O)ccc4N3)=C(O)c3ccccc32)cc1 (centres undefined) | 13 | 13 | – |
| CC(C)CC[C@@]1(NS(C)(=O)=O)C(=O)C(C2=NS(=O)(=O)c3cc(NS(C)(=O)=O)ccc3N2)=C(O)c2ccccc21 | 7 | 56 | clearance [3]: 71.7 mL/min/kg; half-life [6]: 0.2 h; bioavailability [7]: 0% |
| COC(=O)NC1(CCC(C)C)C(=O)C(C2=NS(=O)(=O)c3cc(NS(C)(=O)=O)ccc3N2)=C(O)c2ccccc21 (centres undefined) | 25 | 210 | – |
| Cc1cc(C)c(CNC2(CCC(C)(C)C)C(=O)C(C3=NS(=O)(=O)c4cc(NS(C)(=O)=O)ccc4N3)=C(O)c3ccccc32)c(C)c1 (centres undefined) | 33 | 60 | – |
| CC(C)CC[C@@]1(N)C(=O)C(C2=NS(=O)(=O)c3cc(NS(C)(=O)=O)ccc3N2)=C(O)c2ccccc21 | 4 | 37 | clearance [3]: 35.3 mL/min/kg; half-life [6]: 0.3 h; bioavailability [7]: 0% |
| CON(C(C)=O)C1(CCC(C)C)C(=O)C(C2=NS(=O)(=O)c3cc(NS(C)(=O)=O)ccc3N2)=C(O)c2ccccc21 (centres undefined) | 83 | – | – |
| COc1cccc(CNC2(CCC(C)C)C(=O)C(C3=NS(=O)(=O)c4cc(NS(C)(=O)=O)ccc4N3)=C(O)c3ccccc32)c1 (centres undefined) | 14 | 38 | – |
| Cc1cccc(C)c1CN[C@]1(CCC(C)(C)C)C(=O)C(C2=NS(=O)(=O)c3cc(NS(C)(=O)=O)ccc3N2)=C(O)c2ccccc21 | 16 | – | IC50 (Genome polyprotein): 19 nM; concentration at 1 h [8]: 5860 ng/g; Kp at 1 h [9]: 12; clearance [3]: 11.7 mL/min/kg; AUC(0-inf) [4]: 4210 ng·h/mL; Cmax [5]: 620 ng/mL; EC50 (Hepatitis C virus [10]): 270 nM; concentration at 6 h [11]: 4360 ng/g; Kp at 6 h [12]: 15; EC50 (Hepatitis C virus [13]): 6 nM; concentration at 12 h [14]: 2110 ng/g; half-life [6]: 3.1 h; Kp at 12 h [15]: 11; bioavailability [7]: 55.9%; EC50 (Hepatitis C virus [16]): 10 nM |
